The text below walks through data of ChEMBL document CHEMBL4819003, “Optimization of novel oxidative DIMs as Nur77 modulators of the Nur77-Bcl-2 apoptotic pathway” (Eur J Med Chem, 2021).

Structures are written as SMILES. Activity calls are given as the source filed them. No cut-off for these calls is given here.

Data set [1] addresses T1, Nuclear receptor subfamily 4immunitygroup A member 1 (Homo sapiens, UniProt P22736). The experiment in a line: Modulation of Myc-Nur77-LBD (unknown origin) transfected in human HEK293T cells assessed as induction of Myc-Nur77 mitochondrial targeting by measuring increase in Myc-Nur77 accumulation in mitochondria at 0.5 uM measured after 2 hrs by Mito-tracker dye based confocal microscopy method. The following applies: filed as modulator. In short, it runs like this:
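HEK293T cells transfected with Myc-Nur77-LBD were given 0.5 μM compound for 2 h, stained with Mito-Tracker and immunostained. Nur77 mitochondrial localisation was visualised by confocal microscopy.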

Data set [2] has as its system MEF. The experiment in a line: Induction of apoptosis in mouse MEF cells deficient in Bcl2 assessed as PARP cleavage at 0.5 uM measured after 6 hrs by Western blot assay. In kind it is functional, cell-based. In short, it runs like this:
(§1)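 Wild-type, Nur77−/− or Bcl-2−/− mouse embryonic fibroblasts grown in DMEM with 10% FBS and treated with 0.5 µM for 6 h. PARP cleavage detected by western blot, primary antibodies at 1:1000, ECL.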
Background: In western blotting, separated proteins are transferred to a membrane and probed.

Data set [3] has as its target T1, Nuclear receptor subfamily 4immunitygroup A member 1. The experiment in a line: Modulation of GFP-Nur77 (unknown origin) transfected in human HEK293T cells co-transfected with Flag-tagged Bcl2 assessed as interaction of Nur77 with Bcl2 in mitochondria at 0.5 uM measured after 2 hrs by confocal microscopy. The following applies: filed as modulator. In short, it runs like this: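 HEK293T cells were lipofectamine-cotransfected with Flag-Bcl-2 and GFP-Nur77 or GFP-Nur77-LBD, then given 0.5 μM compound for 2 h. Cells were fixed in 4% paraformaldehyde, permeabilised with 0.1% Triton X-100, blocked in 1% BSA and stained with anti-Flag plus DAPI. Mitochondrial colocalisation with Bcl-2 was read by confocal microscopy.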

Data set [4] deals with MEF. The experiment in a line: Induction of apoptosis in wild type mouse MEF cells assessed as PARP cleavage at 0.5 uM measured after 6 hrs by western blot assay. In kind it is functional, cell-based. In short, it runs like this:
as §1

Data set [5] is described as follows: Half life in male/female Sprague-Dawley rat at 0.5 mg/kg, iv measured for 36 hrs by LC-MS/MS analysis. It is filed as ADME, organism-based. The following applies: both, in vivo.
A short description of data set [6]: Toxicity in mammary tumor MMTV-PyMT mouse model assessed as changes in body weight at 3 mg/kg, po administered daily for 14 days. In kind it is organism-based. The following applies: in vivo, 336 h, time 14 day. Summed up: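 Female MMTV-PyMT transgenic mice (FVB/N background), 12 weeks old, randomized n = 6 per group. They received daily oral gavage of 3 mg/kg for 14 days. Drug was dissolved in DMSO and diluted with saline containing 5.0% Tween-80 to 3 mg/mL final. Body weight was recorded after 14 days against untreated controls, mean ± SD.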

A further data set relates to BT-549. The experiment in a line: Induction of apoptosis in human BT-549 cells assessed as PARP cleavage at 0.5 uM measured after 6 hrs by western blot assay. It is filed as functional, cell-based. Summed up: (§2)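 Cells exposed to 0.5 µM for 6 h. Lysates resolved by SDS-PAGE and blotted to PVDF, blocked in 5% milk/TBST, probed with primary antibodies at 1:1000, ECL detection. Apoptosis scored as the densitometric ratio of cleaved PARP band to intact PARP band; mean ± SD, n = 3.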

Data set [7] is described as follows: AUC (0 to t) in male/female Sprague-Dawley rat at 0.5 mg/kg, iv measured for 36 hrs by LC-MS/MS analysis. In kind it is ADME, organism-based. The arrangement: dose 0.5 mg/kg, time 36 hrs. The following applies: both, in vivo. In short, it runs like this: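 Four Sprague-Dawley rats per route (2 male, 2 female; 200–220 g) received 0.5 mg/kg IV or 5 mg/kg PO in DMSO/Tween-80/water (1:5:94). Heparinized blood was taken at 5 min–36 h after IV dosing and at 0.5, 1, 3, 4, 6, 8, 10, 12, 24 and 36 h after oral dosing. Methanol (2% HCl) precipitation with carbamazepine internal standard preceded LC-MS/MS; values are mean ± SD.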

Another data set relates to SW-620. Briefly: Induction of apoptosis in human SW-620 cells assessed as PARP cleavage at 0.5 uM measured after 6 hrs by western blot assay. It is filed as functional, cell-based. Summed up: as §2
The nature of data set [8]: Selectivity index, ratio of IC50 for human MCF-10A cells to IC50 for human MDA-MB-231 cells. In kind it is toxicity. Particulars: MCF-10A cells versus MDA-MB-231 cells, read-out: Ratio IC50.
A short description of data set [9]: Tmax in male/female Sprague-Dawley rat at 5 mg/kg, po measured for 36 hrs by LC-MS/MS analysis. Particulars: both, in vivo. In kind it is ADME, organism-based. In short, it runs like this:
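Sprague-Dawley rats (200–220 g), four per route group (2 male, 2 female), given 0.5 mg/kg IV or 5 mg/kg orally in DMSO/T-80/H2O (1:5:94). Heparinized blood was sampled at 5 min–36 h after IV and at 0.5, 1, 3, 4, 6, 8, 10, 12, 24 and 36 h after oral dosing. Plasma was methanol (2% HCl)-precipitated with carbamazepine internal standard and quantified by LC-MS/MS. Parameters reported as mean ± SD.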

Data set [10] addresses T1, Nuclear receptor subfamily 4immunitygroup A member 1. The experiment in a line: Modulation of Myc-Nur77 (unknown origin) transfected in human HEK293T cells co-transfected with Flag-tagged Bcl2 assessed as interaction of Nur77 with Bcl2 at 0.5 uM measured after 1 to 3 hrs by co-immunoprecipitation assay. The following applies: filed as modulator, time 1-3 hrs. In kind it is cell-based. Summed up:
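HEK293T cells cotransfected with Flag-Bcl-2 and Myc-Nur77 were treated with or without 0.5 μM compound over the indicated times. They were lysed in Triton X-100 buffer with protease inhibitors; 5% of lysate was kept as input. Lysate was immunoprecipitated with anti-Flag at 4 °C for 12 h, then protein A-Sepharose for 3 h, washed three times in PBS and western blotted.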

Data set [11] in a line: Half life in male Sprague-Dawley rat at 0.5 mg/kg, iv measured for 36 hrs by LC-MS/MS analysis. In kind it is ADME, organism-based. Particulars: in vivo.
A short description of data set [12]: Half life in male Sprague-Dawley rat at 5 mg/kg, po measured for 36 hrs by LC-MS/MS analysis. It is filed as ADME, organism-based. The following applies: in vivo.
A short description of data set [13]: Volume of distribution at steady state in male Sprague-Dawley rat at 0.5 mg/kg, iv measured for 36 hrs by LC-MS/MS analysis. It is filed as ADME, organism-based. Particulars: in vivo, read-out: Vdss. Summed up:
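Sprague-Dawley rats (200–220 g), three males and three females per route group. Dosed 5 mg/kg orally or 0.5 mg/kg IV as a solution in DMSO/T-80/H2O (1:5:94 by volume). Heparinized blood was drawn from 5 min to 36 h after IV and 1–36 h after oral dosing. Plasma was protein-precipitated with methanol (2% HCl) plus carbamazepine internal standard and assayed by LC-MS/MS. Parameters were taken from concentration-time data; n = 3 per sex, mean ± SD.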

Data set [14] in a line: Half life in female Sprague-Dawley rat at 5 mg/kg, po measured for 36 hrs by LC-MS/MS analysis. In kind it is ADME, organism-based. Particulars: in vivo.
Data set [15] is described as follows: MRT(0 to t) in female Sprague-Dawley rat at 5 mg/kg, po measured for 36 hrs by LC-MS/MS analysis. In kind it is ADME, organism-based. Particulars: in vivo.
The nature of data set [16]: MRT(0 to t) in male Sprague-Dawley rat at 0.5 mg/kg, iv measured for 36 hrs by LC-MS/MS analysis. Particulars: in vivo. It is filed as ADME, organism-based.

T1 sequence (P22736 whole entry, the tested form may be a part): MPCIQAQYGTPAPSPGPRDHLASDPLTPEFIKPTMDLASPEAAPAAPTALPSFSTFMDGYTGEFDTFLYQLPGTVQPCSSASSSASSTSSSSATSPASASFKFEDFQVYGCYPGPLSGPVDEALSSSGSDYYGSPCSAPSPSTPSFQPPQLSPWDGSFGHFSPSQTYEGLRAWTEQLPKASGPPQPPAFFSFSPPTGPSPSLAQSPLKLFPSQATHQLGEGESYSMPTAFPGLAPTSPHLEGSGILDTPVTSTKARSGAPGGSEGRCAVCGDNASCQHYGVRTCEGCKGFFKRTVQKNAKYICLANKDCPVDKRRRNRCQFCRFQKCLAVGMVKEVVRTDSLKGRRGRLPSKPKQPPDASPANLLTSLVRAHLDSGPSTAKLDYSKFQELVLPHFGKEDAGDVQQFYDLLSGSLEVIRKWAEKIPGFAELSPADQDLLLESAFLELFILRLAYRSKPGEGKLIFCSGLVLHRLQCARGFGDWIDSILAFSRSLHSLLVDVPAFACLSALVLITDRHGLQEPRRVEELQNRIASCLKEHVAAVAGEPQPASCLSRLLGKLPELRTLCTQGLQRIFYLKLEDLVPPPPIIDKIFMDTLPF

Broadly, the half-life is the time in which the quantity being followed falls by half. A low value points to fast loss. Usually AUC(0-t) stands for exposure summed from dosing to a finite time, without extrapolation to infinity. A lower AUC(0-t) goes with low exposure. As a reminder, the Tmax is the time from dosing to the highest level. On to `CS(=O)(=O)[O-].Cn1cc([C+](c2ccc(C(F)(F)F)cc2)c2c[nH]c3ccccc23)c2ccccc21`, for which the outcome (in data set [1]; in data set [3]; with MEF [4]; with BT-549; with SW-620; in data set [10]) was Active. For the same molecule, the outcome with MEF [2] was inactive. Besides, in data set [5], the half-life was 2.66 h. The Activity entry in [6] is on record as “Non-Toxic”. Further, the AUC(0-t) at 36 h in data set [7] was 501 ng·h/mL. For the same molecule, in [8], the selectivity ratio worked out at 40. Further, in [9], the time of peak concentration (Tmax) was 3 h.
As a reminder, the MRT last is the average time that molecules of a dose stay in the body. Turning to `CS(=O)(=O)[O-].FC(F)(F)c1ccc([C+](c2c[nH]c3ccccc23)c2c[nH]c3ccccc23)cc1`, the half-life in data set [11] is 4.05 h; in data set [12], 5.28 h; in [14] it was 6.81 h. For the same molecule, the Vd in data set [13] was 2.56 L/kg. Further, the values for the MRT last at 36 h in data set [15] and in data set [16] were 14.5 h and 4.31 h, respectively.
